In one data set the test system is Mus musculus. The data set can be described thus: Reversal of haloperidol-induced hypolocomotion in po dosed NMRI mouse administered 30 mins before haloperidol challenge measured for 20 mins.
Conditions: not given
The data set is classed as functional. The gist of the method: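 Male NMRI mice (n = 8/group) were given compound po in 25% cremophor/saline, then haloperidol 0.63 mg/kg sc 30 min later. After 15 min they went into photocell activity boxes, and locomotion was recorded for 20 min. ED50 by sigmoidal fit with top 100 and bottom 0.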
Sequence of Cytochrome P450 2D6 (P10635 whole entry): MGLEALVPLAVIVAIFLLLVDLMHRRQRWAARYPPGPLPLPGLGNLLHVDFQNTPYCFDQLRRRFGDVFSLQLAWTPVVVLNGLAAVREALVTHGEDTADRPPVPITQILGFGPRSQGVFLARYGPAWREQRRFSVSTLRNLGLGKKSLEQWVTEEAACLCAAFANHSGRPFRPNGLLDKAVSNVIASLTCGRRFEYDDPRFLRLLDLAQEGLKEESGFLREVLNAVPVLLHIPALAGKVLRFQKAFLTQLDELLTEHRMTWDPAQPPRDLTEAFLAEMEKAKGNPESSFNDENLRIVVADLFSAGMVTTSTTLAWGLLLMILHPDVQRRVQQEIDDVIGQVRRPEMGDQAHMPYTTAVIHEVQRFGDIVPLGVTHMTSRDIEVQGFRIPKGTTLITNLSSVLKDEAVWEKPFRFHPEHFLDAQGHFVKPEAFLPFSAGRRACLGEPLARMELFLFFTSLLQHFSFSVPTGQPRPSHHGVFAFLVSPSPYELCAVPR
Sequence of Cytochrome P450 2C19 (P33261 whole entry): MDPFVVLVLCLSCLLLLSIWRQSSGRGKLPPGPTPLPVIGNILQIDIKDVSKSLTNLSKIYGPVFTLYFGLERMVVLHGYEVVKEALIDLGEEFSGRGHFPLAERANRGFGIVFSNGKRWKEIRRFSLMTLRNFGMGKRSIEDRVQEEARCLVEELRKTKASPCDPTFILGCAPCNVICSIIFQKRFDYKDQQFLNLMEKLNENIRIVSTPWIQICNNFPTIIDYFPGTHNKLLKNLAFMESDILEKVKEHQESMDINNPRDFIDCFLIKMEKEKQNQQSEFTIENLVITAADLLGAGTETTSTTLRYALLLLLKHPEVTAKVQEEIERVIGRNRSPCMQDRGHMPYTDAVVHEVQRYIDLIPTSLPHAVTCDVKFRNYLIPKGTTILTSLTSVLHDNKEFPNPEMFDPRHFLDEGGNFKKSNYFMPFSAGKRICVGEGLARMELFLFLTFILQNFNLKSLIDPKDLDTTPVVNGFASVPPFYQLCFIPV
Sequence of Cytochrome P450 3A4 (P08684 whole entry): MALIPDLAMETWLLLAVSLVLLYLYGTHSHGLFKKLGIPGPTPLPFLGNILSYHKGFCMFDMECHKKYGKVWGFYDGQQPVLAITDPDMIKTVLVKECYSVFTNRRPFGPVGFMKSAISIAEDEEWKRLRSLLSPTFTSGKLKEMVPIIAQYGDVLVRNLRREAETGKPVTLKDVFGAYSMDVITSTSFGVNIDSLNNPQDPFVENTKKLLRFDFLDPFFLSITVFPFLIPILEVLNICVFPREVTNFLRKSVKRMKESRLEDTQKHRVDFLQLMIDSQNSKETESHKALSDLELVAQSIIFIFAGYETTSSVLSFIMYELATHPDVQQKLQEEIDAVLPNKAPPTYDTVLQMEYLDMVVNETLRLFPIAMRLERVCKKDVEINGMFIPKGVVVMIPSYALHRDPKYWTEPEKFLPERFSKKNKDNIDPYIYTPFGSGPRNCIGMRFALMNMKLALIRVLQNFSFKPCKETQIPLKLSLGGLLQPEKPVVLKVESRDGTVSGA
Take `CCn1c(=O)c2c(nc(/C=C/c3ccc(OC)c(OC)c3)n2C)n(CC)c1=O` [ISTRADEFYLLINE]: the 50% effective dose (ED50) came to 0.13 mg/kg.
Regarding `COCCOc1ccc(N2CCN(CCn3ncc4c3nc(N)n3nc(-c5ccco5)nc43)CC2)cc1` [PRELADENANT], the ED50 was 0.4 mg/kg.

The species entered for the next data set is Homo sapiens. The data set can be described thus: Selectivity ratio of Ki for human adenosine A1 receptor to Ki for human adenosine A2A receptor.
Conditions: not given
As for `CC(C)(C)CC(=O)Nc1ccc(C(=O)Nc2nccs2)cc1F`, the Ratio Ki is 71.
Same read-out and setting: then `COc1cc(NC(=O)CC(C)(C)C)ccc1C(=O)Nc1nccs1`, with 22; and `Cc1cc(C(=O)Nc2nccs2)cc(Cl)c1NC(=O)CC(C)(C)C`, with 18; and `COc1c(C(=O)Nc2nccs2)ccc(NC(=O)CC(C)(C)C)c1F`, with 18.
Turning to `Cc1cc(C(=O)Nc2nccs2)ccc1NC(=O)CC(C)(C)C`, the Ratio Ki was 24.
The same measure, in the same setting: with `COc1cc(C(=O)Nc2nccs2)ccc1NC(=O)CC(C)(C)C` the figure was 20.
As to `CC(C)(C)CC(=O)Nc1ccc(C(=O)Nc2nccs2)cc1Cl`, the Ratio Ki is 10.

The next data set concerns the target T1, Adenosine receptor A1 (Homo sapiens, UniProt P30542).
T1 sequence (P30542 whole entry): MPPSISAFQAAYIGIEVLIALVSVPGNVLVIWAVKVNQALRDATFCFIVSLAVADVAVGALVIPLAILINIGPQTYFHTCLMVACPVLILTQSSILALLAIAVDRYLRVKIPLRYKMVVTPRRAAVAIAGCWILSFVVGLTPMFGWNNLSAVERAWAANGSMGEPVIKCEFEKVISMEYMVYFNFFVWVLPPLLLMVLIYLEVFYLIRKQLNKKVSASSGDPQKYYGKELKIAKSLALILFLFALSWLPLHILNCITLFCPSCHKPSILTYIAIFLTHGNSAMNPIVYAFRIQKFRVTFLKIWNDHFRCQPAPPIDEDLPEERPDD
In words: Displacement of [3H]-DPCPX from human adenosine A1 receptor expressed in CHO cells after 30 mins by scintillation counting. The data set is classed as cell-based.
Conditions: not given
The gist of the method:
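CHO-hA1 membranes at 10.8 μg protein/well, pretreated with adenosine deaminase (2 U/mL, 30 min, 37 C), were incubated with 1 nM [3H]-DPCPX in 50 mM Tris/HCl pH 7.4 for 30 min at 25 C across 10 compound concentrations. Filtration on PEI-soaked GF/B, scintillation counting. Nonspecific binding by CGS15943. Ki by Cheng-Prusoff. Means of ≥2 determinations.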
`CC(C)(C)CC(=O)Nc1ccc(C(=O)Nc2nccs2)cc1F`: the Ki was found to be 650 nM.
Molecule `COc1cc(NC(=O)CC(C)(C)C)ccc1C(=O)Nc1nccs1` yielded a Ki of 1100 nM.
In turn, `CC(C)(C)CC(=O)Nc1ccc(C(=O)Nc2ncc(Cl)s2)cc1` returned a Ki of 220 nM.
`Cc1cc(C(=O)Nc2nccs2)cc(Cl)c1NC(=O)CC(C)(C)C` showed a Ki of 580 nM.
Still for that read-out and setting: with `COc1c(C(=O)Nc2nccs2)ccc(NC(=O)CC(C)(C)C)c1F` the figure was 220 nM.
On to `Cc1cc(C(=O)Nc2nccs2)ccc1NC(=O)CC(C)(C)C`, for which the affinity corresponds to a Ki of 460 nM.
The molecule `COc1cc(C(=O)Nc2nccs2)ccc1NC(=O)CC(C)(C)C` returned a Ki of 340 nM.
Turning to `CC(C)(C)CC(=O)Nc1ccc(C(=O)Nc2nccs2)cc1Cl`, the inhibition constant (Ki) came to 210 nM.
The molecule `Cc1cnc(NC(=O)c2ccc(NC(=O)CC(C)(C)C)cc2)s1` returned an inhibition constant (Ki) of 1100 nM.

A further data set deals with Liver microsomes. The data set can be described thus: Intrinsic clearance in rat liver microsomes at 1 uM after 60 mins by LC-MS/MS analysis. Type of data set: ADME, Microsome. As to conditions: 1 h. The method in brief: (§1)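 Compound at 1 μM with human or rat liver microsomes (0.5 mg protein/mL) plus NADPH at 37 C. Samples at 0, 5, 15, 30 and 60 min, quenched with acetonitrile, analysed by LC-MS/MS.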
In general terms: Liver microsomes are a subcellular fraction often used to study metabolism.
For the molecule `CCn1c(=O)c2c(nc(/C=C/c3ccc(OC)c(OC)c3)n2C)n(CC)c1=O` [ISTRADEFYLLINE], the CL stood at 11 mL/min.
Molecule `CCCCC(=O)Nc1ccc(C(=O)Nc2nccs2)cc1` yielded a CL of 54 mL/min.

The next data set concerns the target T2, Adenosine receptor A1 (Homo sapiens) (UniProt P30542).
T2 sequence (whole entry): T1 sequence (P30542 whole entry)
The data set can be described thus: Displacement of [3H]-DPCPX from human adenosine A1 receptor expressed in CHO cells at 2000 nM after 30 mins by scintillation counting.
Conditions: not given
(In general: In a radioligand displacement assay an active substance lowers the binding of a labelled ligand.)
For `COCCOc1ccc(N2CCN(CCn3ncc4c3nc(N)n3nc(-c5ccco5)nc43)CC2)cc1` [PRELADENANT], the inhibition stood at 30%.

A further data set addresses Cytochrome P450 3A4 (Homo sapiens, UniProt P08684). The data set can be described thus: Inhibition of recombinant CYP3A4 after 30 mins. The data set is classed as ADME.
Conditions: not given
The gist of the method: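 Recombinant CYP supersomes incubated in phosphate buffer with eight compound concentrations (40-0.02 μM) and fluorogenic substrates. CYP3A4: resorufin benzyl ether 100 μM, 30 min. Fluorescent metabolite read; IC50 relative to uninhibited controls.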
Take `CCCCC(=O)Nc1ccc(C(=O)Nc2nccs2)cc1`: the IC50 was more than 40000 nM.

Another data set concerns the target T2, Adenosine receptor A1 (Homo sapiens). In words: Displacement of [3H]-DPCPX from human adenosine A1 receptor expressed in CHO cells at 10 uM after 30 mins by scintillation counting. Type of data set: cell-based.
Conditions: not given
Molecule `CCCCC(=O)Nc1ccc(C(=O)Nc2nccs2)cc1` registered an inhibition of 69%.

The target in a further data set is Adenosine receptor A2a (Homo sapiens, UniProt P29274). The data set can be described thus: Displacement of [3H]-ZM241385 from human adenosine A2A receptor expressed in high five cells after 30 mins by scintillation counting.
Sequence of Adenosine receptor A2a (P29274 whole entry): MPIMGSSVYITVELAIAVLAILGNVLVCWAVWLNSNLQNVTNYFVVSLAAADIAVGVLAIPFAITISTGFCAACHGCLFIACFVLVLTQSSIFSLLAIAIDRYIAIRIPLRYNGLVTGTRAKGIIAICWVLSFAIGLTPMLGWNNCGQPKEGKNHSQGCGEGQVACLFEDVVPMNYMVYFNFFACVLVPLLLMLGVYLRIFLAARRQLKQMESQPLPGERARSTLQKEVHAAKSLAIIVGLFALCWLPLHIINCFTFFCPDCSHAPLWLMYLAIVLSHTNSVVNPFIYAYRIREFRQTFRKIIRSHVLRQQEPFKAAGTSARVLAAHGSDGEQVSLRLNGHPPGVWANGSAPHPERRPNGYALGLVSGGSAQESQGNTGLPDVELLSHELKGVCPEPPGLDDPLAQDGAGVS
Conditions: not given
`CC(C)(C)CC(=O)Nc1ccc(C(=O)Nc2nccs2)cc1F`: the Ki was found to be 9.2 nM.
The same measure, in the same setting: with `COc1cc(NC(=O)CC(C)(C)C)ccc1C(=O)Nc1nccs1` the figure was 50 nM; with `CC(C)(C)CC(=O)Nc1ccc(C(=O)Nc2ncc(Cl)s2)cc1`, 28 nM.
On the same count and under the same terms, then `CCCCC(=O)Nc1ccc(C(=O)Nc2nccs2)cc1`, with 190 nM; and `Cc1cc(C(=O)Nc2nccs2)cc(Cl)c1NC(=O)CC(C)(C)C`, with 32 nM.
Turning to `COc1c(C(=O)Nc2nccs2)ccc(NC(=O)CC(C)(C)C)c1F`, the affinity, expressed as Ki, was 12 nM.
Still for that read-out and setting: with `Cc1cc(C(=O)Nc2nccs2)ccc1NC(=O)CC(C)(C)C` the figure was 19 nM.
Still for that read-out and setting: with `COc1cc(C(=O)Nc2nccs2)ccc1NC(=O)CC(C)(C)C` the figure was 17 nM.
`CC(C)(C)CC(=O)Nc1ccc(C(=O)Nc2nccs2)cc1Cl` registered a Ki of 22 nM.
Take `Cc1cnc(NC(=O)c2ccc(NC(=O)CC(C)(C)C)cc2)s1`: the Ki worked out at 120 nM.

A further data set addresses Cytochrome P450 2D6 (Homo sapiens, UniProt P10635). In words: Inhibition of recombinant CYP2D6 after 45 mins. Type of data set: ADME.
Conditions: not given
The method in brief:
(§2)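 Recombinant CYP supersomes incubated in phosphate buffer with eight compound concentrations (40-0.02 μM) and fluorogenic substrates. CYP1A2: 7-ethoxy-3-cyanocoumarin 10 μM, 28 min. CYP2C19: same substrate 50 μM, 45 min. CYP2D6: AMMC 3 μM, 45 min. CYP3A4: resorufin benzyl ether 100 μM, 30 min. Fluorescent metabolite read; IC50 relative to uninhibited controls.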
For the molecule `CCn1c(=O)c2c(nc(/C=C/c3ccc(OC)c(OC)c3)n2C)n(CC)c1=O` [ISTRADEFYLLINE], the IC50 was more than 40000 nM.
Regarding `CCCCC(=O)Nc1ccc(C(=O)Nc2nccs2)cc1`, the IC50 is more than 40000 nM.
Same read-out and setting: with `COCCOc1ccc(N2CCN(CCn3ncc4c3nc(N)n3nc(-c5ccco5)nc43)CC2)cc1` [PRELADENANT] the figure was more than 40000 nM.

The target of a further data set is Cytochrome P450 2C9 (Homo sapiens, UniProt P11712). In words: Inhibition of recombinant CYP2C9 after 45 mins. Type of data set: ADME.
Sequence of Cytochrome P450 2C9 (P11712 whole entry): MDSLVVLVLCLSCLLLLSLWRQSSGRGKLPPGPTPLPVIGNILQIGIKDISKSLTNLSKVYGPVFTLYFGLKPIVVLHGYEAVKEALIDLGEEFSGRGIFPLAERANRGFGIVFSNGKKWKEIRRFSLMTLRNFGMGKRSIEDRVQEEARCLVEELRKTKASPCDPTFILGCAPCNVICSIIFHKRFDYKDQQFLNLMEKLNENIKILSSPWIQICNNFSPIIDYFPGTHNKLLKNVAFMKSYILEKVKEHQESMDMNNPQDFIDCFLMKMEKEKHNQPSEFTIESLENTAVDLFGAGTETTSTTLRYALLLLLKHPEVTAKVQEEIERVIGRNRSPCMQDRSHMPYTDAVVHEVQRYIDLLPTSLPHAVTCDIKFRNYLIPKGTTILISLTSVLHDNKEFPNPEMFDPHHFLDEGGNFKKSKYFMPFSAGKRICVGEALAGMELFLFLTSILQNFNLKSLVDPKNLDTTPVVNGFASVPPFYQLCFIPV
Conditions: not given
As for `CCCCC(=O)Nc1ccc(C(=O)Nc2nccs2)cc1`, the IC50 was 40000 nM.

Another data set has as its target Cytochrome P450 2C19 (Homo sapiens, UniProt P33261). The data set can be described thus: Inhibition of recombinant CYP2C19 after 45 mins. Type of data set: ADME.
Conditions: not given
The method in brief:
as §2
`CCn1c(=O)c2c(nc(/C=C/c3ccc(OC)c(OC)c3)n2C)n(CC)c1=O` [ISTRADEFYLLINE]: the IC50 is more than 40000 nM.
On the same count and under the same terms, then `CCCCC(=O)Nc1ccc(C(=O)Nc2nccs2)cc1`, with more than 40000 nM; and `COCCOc1ccc(N2CCN(CCn3ncc4c3nc(N)n3nc(-c5ccco5)nc43)CC2)cc1` [PRELADENANT], with more than 40000 nM.

A further data set relates to Liver microsomes. The data set can be described thus: Intrinsic clearance in human liver microsomes at 1 uM after 60 mins by LC-MS/MS analysis. Type of data set: ADME, Microsome. As to conditions: 1 h. The method in brief: as §1
`CCn1c(=O)c2c(nc(/C=C/c3ccc(OC)c(OC)c3)n2C)n(CC)c1=O` [ISTRADEFYLLINE]: the CL was 0.1 L/min.
On the same count and under the same terms, with `CCCCC(=O)Nc1ccc(C(=O)Nc2nccs2)cc1` the figure was 2.3 L/min.

For the next data set, the target named is T3, Cytochrome P450 1A2 (Homo sapiens, UniProt P05177).
T3 sequence (P05177 whole entry): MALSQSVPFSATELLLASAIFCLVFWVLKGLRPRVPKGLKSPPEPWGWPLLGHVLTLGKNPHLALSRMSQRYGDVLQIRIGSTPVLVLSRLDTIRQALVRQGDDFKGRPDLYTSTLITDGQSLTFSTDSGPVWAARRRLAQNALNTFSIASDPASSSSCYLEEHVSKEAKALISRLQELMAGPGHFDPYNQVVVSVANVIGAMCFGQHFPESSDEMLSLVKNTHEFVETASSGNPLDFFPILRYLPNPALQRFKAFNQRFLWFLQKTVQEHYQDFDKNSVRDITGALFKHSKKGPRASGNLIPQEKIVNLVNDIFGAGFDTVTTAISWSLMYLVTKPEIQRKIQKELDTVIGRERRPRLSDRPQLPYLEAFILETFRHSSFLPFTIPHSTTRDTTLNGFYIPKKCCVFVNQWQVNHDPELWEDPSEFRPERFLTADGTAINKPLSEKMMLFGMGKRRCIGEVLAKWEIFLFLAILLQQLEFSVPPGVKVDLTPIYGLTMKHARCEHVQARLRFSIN
The data set can be described thus: Inhibition of recombinant CYP1A2 after 28 mins. The data set is classed as ADME.
Conditions: not given
The gist of the method:
as §2
`CCn1c(=O)c2c(nc(/C=C/c3ccc(OC)c(OC)c3)n2C)n(CC)c1=O` [ISTRADEFYLLINE]: the IC50 is more than 40000 nM.
Still for that read-out and setting: with `CCCCC(=O)Nc1ccc(C(=O)Nc2nccs2)cc1` the figure was more than 40000 nM; with `COCCOc1ccc(N2CCN(CCn3ncc4c3nc(N)n3nc(-c5ccco5)nc43)CC2)cc1` [PRELADENANT], more than 40000 nM.

The subject of the next data set is Caco-2. In words: Efflux ratio of permeability from basolateral to apical over apical to basolateral side in human Caco2 cells after 21 to 28 days by LC-MS/MS analysis.
Conditions: not given
For orientation: Caco-2 cells form a polarised layer with tight junctions and transporters.
Take `CCCCC(=O)Nc1ccc(C(=O)Nc2nccs2)cc1`: the Ratio was found to be 0.7.
The same measure, in the same setting: then `COCCOc1ccc(N2CCN(CCn3ncc4c3nc(N)n3nc(-c5ccco5)nc43)CC2)cc1` [PRELADENANT], with 1.1.

As usually defined, the ED50 is the dose that gives a 50% effect, or the effect in half of the subjects. Broadly, the Ki is a dissociation constant, usually derived from enzyme kinetics or from competition with a known ligand. Low readings indicate tighter binding, high ones weaker binding. Broadly, the inhibition is how much of the control response was suppressed. A word on the IC50: it is the midpoint of a concentration-inhibition curve.

The values are drawn from ChEMBL document CHEMBL1671809, “Discovery of phosphoric acid mono-{2-[(E/Z)-4-(3,3-dimethyl-butyrylamino)-3,5-difluoro-benzoylimino]-thiazol-3-ylmethyl} ester (Lu AA47070): a phosphonooxymethylene prodrug of a potent and selective hA(2A) receptor antagonist” (J Med Chem, 2011).
